Here are results for 22 compounds from ChEMBL document CHEMBL3603816, “Synthetic Small Molecules Derived from Natural Vitamin K Homologues that Induce Selective Neuronal Differentiation of Neuronal Progenitor Cells” (2015).

The test system of assay [1] is Neuronal progenitor cell. Nature of the assay: Induction of neuronal differentiation in mouse neuronal progenitor cells assessed as expression of Map2 at 1 uM treated for every second day for 4 days by immunofluorescence staining method. It counts as functional. A digest of the protocol:
(§1)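 Neural stem/progenitor cells dissociated from embryonic day 14 mouse cerebrum. Cultured 24 h after seeding, then given 1 μM analogue every second day for 4 days. Immunofluorescence with Map2 (neurons, red) and Gfap (astrocytes, green), nuclei counterstained with DAPI. Imaged by confocal laser microscopy; the legend states staining after 48 h.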

For assay [2], the system named is Neuronal progenitor cell. Nature of the assay: Induction of neuronal differentiation in mouse neuronal progenitor cells assessed as expression of Gfap at 1 uM treated for every second day for 4 days by immunofluorescence staining method. The class given is functional. A digest of the protocol: as §1
Assay [3] can be described thus: Induction of neuronal differentiation in mouse neuronal progenitor cells assessed as expression of Map2 at 1 uM treated for every second day for 4 days by real-time PCR method relative to control.
Assay [4] deals with Neuronal progenitor cell. Nature of the assay: Induction of neuronal differentiation in mouse neuronal progenitor cells assessed as relative ratio of expression of Map2/Gfap mRNA at 1 uM treated for every second day for 4 days by RT-PCR analysis. The class given is functional. A digest of the protocol:
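E14 mouse cerebral progenitor cells, cultured 24 h, then treated with 1.0 × 10−6 M compound or ethanol for 4 days. mRNA extracted; Map2, Gfap and β-actin levels quantitated by real-time PCR, and the Map2/Gfap ratio calculated. Means of three independent experiments ± SD. Dunnett's t-test versus EtOH.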

Active and inactive are the calls of the source. The rule behind the calls is not given here.

In the case of `C/C(=C\CO)CC/C=C(\C)Cc1ccc2ccccc2c1`, the outcome in assay [1] was Active. Moreover, the outcome in assay [2] was inactive.
Take `CC1=C(C/C=C(\C)CC/C=C(\C)Cc2ccc(-c3ccccc3)cc2)C(=O)c2ccccc2C1=O`: the result in assay [1] was Active. Moreover, in assay [2], the outcome was inactive. Moreover, the “fold change (FC)” value in assay [3] turned out to be 1.5.
As to `C/C(=C\CO)CC/C=C(\C)CC/C=C(\C)Cc1cccc(C)c1`, the result in assay [1] was Active. Besides, the outcome in assay [2] was inactive.
`CC(C)=CCC/C(C)=C/CC1=C(C)C(=O)c2ccccc2C1=O`: in assay [4], the outcome was Active.
As for `CC1=C(C/C=C(\C)CC/C=C(\C)Cc2cccc3ccccc23)C(=O)c2ccccc2C1=O`, the result in assay [1] was Active. Moreover, the result in assay [2] was inactive. Besides, the “fold change (FC)” value in assay [3] is 1.5.
With `CC1=C(C/C=C(\C)CC/C=C(\C)Cc2ccccc2)C(=O)c2ccccc2C1=O`, the outcome in assay [1] was Active. Besides, the outcome in assay [2] was inactive. Moreover, in assay [3], the “fold change (FC)” value is on record as 1.5.
Turning to `C/C(=C\CO)CC/C=C(\C)CC/C=C(\C)Cc1ccc(-c2ccccc2)cc1`, the outcome in assay [1] was Active. Also, the outcome in assay [2] was inactive.
In the case of `CC1=C(C/C=C(\C)CC/C=C(\C)CC/C=C(\C)Cc2cccc3ccccc23)C(=O)c2ccccc2C1=O`, in assay [1], the outcome was Active. Besides, in assay [2], the outcome was inactive. Moreover, in assay [3], the “fold change (FC)” value came out at 1.5.
Regarding `CC1=C(C/C=C(\C)CC/C=C(\C)CC/C=C(\C)Cc2ccc3ccccc3c2)C(=O)c2ccccc2C1=O`, the outcome in assay [1] was Active. Besides, in assay [2], the outcome was inactive. The “fold change (FC)” value in assay [3] was found to be 1.5.
With `C/C(=C\CO)CC/C=C(\C)CC/C=C(\C)Cc1ccc2ccccc2c1`, the result in assay [1] was Active. In addition, in assay [2], the result was inactive.
For `C/C(=C\CO)CC/C=C(\C)CC/C=C(\C)Cc1ccccc1`, in that order: “Active” and “inactive”.
For the compound `CC1=C(C/C=C(\C)CC/C=C(\C)CC/C=C(\C)Cc2ccccc2)C(=O)c2ccccc2C1=O`, in assay [1], the result was Active. For the same compound, the outcome in assay [2] was inactive. In addition, in assay [3], the “fold change (FC)” value worked out at 1.5.
As for `CC(C)=CCC/C(C)=C/CC/C(C)=C/CC1=C(C)C(=O)c2ccccc2C1=O`, in assay [4], the outcome was Active.
In the case of `C/C(=C\CO)CC/C=C(\C)Cc1ccc(-c2ccccc2)cc1`, in assay [1], the result was Active. Also, the outcome in assay [2] was inactive.
With `C/C(=C\CO)CC/C=C(\C)Cc1cccc2ccccc12`, the outcome in assay [1] was Active. For the same compound, the outcome in assay [2] was inactive.
As to `CC1=C(C/C=C(\C)CC/C=C(\C)Cc2ccc3ccccc3c2)C(=O)c2ccccc2C1=O`, the result in assay [1] and in assay [2] was inactive. Further, in assay [3], the “fold change (FC)” value is recorded as 1.5.
Take `CC1=C(C/C=C(\C)CC/C=C(\C)CC/C=C(\C)Cc2cccc(C)c2)C(=O)c2ccccc2C1=O`: the result in assay [1] and in assay [4] was Active. In assay [2], the result was inactive. Also, the “fold change (FC)” value in assay [3] amounted to 1.5.
As for `CC1=C(C/C=C(\C)CC/C=C(\C)CC/C=C(\C)Cc2ccc(-c3ccccc3)cc2)C(=O)c2ccccc2C1=O`, in assay [1], the result was Active. The outcome in assay [2] was inactive. In assay [3], the “fold change (FC)” value stood at 1.5.
For `C/C(=C\CO)CC/C=C(\C)Cc1ccccc1`, the result in assay [1] was Active. In addition, the outcome in assay [2] was inactive.
As to `CC1=C(C/C=C(\C)CC/C=C(\C)Cc2cccc(C)c2)C(=O)c2ccccc2C1=O`, in assay [1], the result was Active. The result in assay [2] was inactive. The “fold change (FC)” value in assay [3] turned out to be 1.5.
As to `C/C(=C\CO)CC/C=C(\C)CC/C=C(\C)Cc1cccc2ccccc12`, the result in assay [1] was Active. In addition, in assay [2], the outcome was inactive.
The like results for `C/C(=C\CO)CC/C=C(\C)Cc1cccc(C)c1` were, in that order, “Active” and “inactive”.
